Measured values from ChEMBL document CHEMBL2412964, “Discovery of novel tetrahydro-pyrazolo [4,3-c] pyridines for the treatment of neuropathic pain: synthesis and neuropharmacology” (Eur J Med Chem, 2013).

Key:
Rattus norvegicus [1] = assay: Antinociceptive activity in Wistar rat partial sciatic nerve ligation model assessed as reversal of mechanical allodynia at 100 mg/kg, ip after 120 mins (reference value: 2.9 +/- 0.3%); type: functional; conditions: route intraperitoneal
Rattus norvegicus [2] = assay: Antinociceptive activity in Wistar rat partial sciatic nerve ligation model assessed as reversal of mechanical allodynia at 100 mg/kg, ip after 60 mins (reference value: 2.8 +/- 0.3%); type: functional; conditions: route intraperitoneal
Rattus norvegicus [3] = assay: Antinociceptive activity in Wistar rat partial sciatic nerve ligation model assessed as reversal of mechanical allodynia at 100 mg/kg, ip after 30 mins (reference value: 2.9 +/- 0.3%); type: functional; conditions: route intraperitoneal
Rattus norvegicus [4] = assay: Antinociceptive activity in Wistar rat chronic constriction injury model assessed as reversal of mechanical allodynia at 100 mg/kg, ip after 120 mins (reference value: 5.3 +/- 0.5%); type: functional; conditions: route intraperitoneal
Rattus norvegicus [5] = assay: Antinociceptive activity in Wistar rat chronic constriction injury model assessed as reversal of mechanical allodynia at 100 mg/kg, ip after 60 mins (reference value: 4.9 +/- 1.0%); type: functional; conditions: route intraperitoneal
Rattus norvegicus [6] = assay: Antinociceptive activity in Wistar rat chronic constriction injury model assessed as reversal of mechanical allodynia at 100 mg/kg, ip after 30 mins (reference value: 4.7 +/- 2.1%); type: functional; conditions: route intraperitoneal
Rattus norvegicus [7] = assay: Antinociceptive activity in Wistar rat partial sciatic nerve ligation model assessed as reversal of cold allodynia at 100 mg/kg, ip after 120 mins (reference value: 1.5 +/- 0.5%); type: functional; conditions: route intraperitoneal
Rattus norvegicus [8] = assay: Antinociceptive activity in Wistar rat partial sciatic nerve ligation model assessed as reversal of cold allodynia at 100 mg/kg, ip after 60 mins (reference value: 2.5 +/- 0.3%); type: functional; conditions: route intraperitoneal
Rattus norvegicus [9] = assay: Antinociceptive activity in Wistar rat partial sciatic nerve ligation model assessed as reversal of cold allodynia at 100 mg/kg, ip after 30 mins (reference value: 4.1 +/- 1.0%); type: functional; conditions: route intraperitoneal
Rattus norvegicus [10] = assay: Antinociceptive activity in Wistar rat chronic constriction injury model assessed as reversal of cold allodynia at 100 mg/kg, ip after 120 mins (reference value: 5.4 +/- 1.9%); type: functional; conditions: route intraperitoneal
Rattus norvegicus [11] = assay: Antinociceptive activity in Wistar rat chronic constriction injury model assessed as reversal of cold allodynia at 100 mg/kg, ip after 60 mins (reference value: 6.3 +/- 1.9%); type: functional; conditions: route intraperitoneal
Rattus norvegicus [12] = assay: Antinociceptive activity in Wistar rat chronic constriction injury model assessed as reversal of cold allodynia at 100 mg/kg, ip after 30 mins (reference value: 0.6 +/- 2.7%); type: functional; conditions: route intraperitoneal
Rattus norvegicus [13] = assay: Antinociceptive activity in Wistar rat partial sciatic nerve ligation model assessed as reversal of tactile allodynia at 100 mg/kg, ip after 120 mins relative to control; type: functional; conditions: route intraperitoneal
Rattus norvegicus [14] = assay: Antinociceptive activity in Wistar rat partial sciatic nerve ligation model assessed as reversal of tactile allodynia at 100 mg/kg, ip after 60 mins (reference value: 12.5 +/- 1.2%); type: functional; conditions: route intraperitoneal
Rattus norvegicus [15] = assay: Antinociceptive activity in Wistar rat partial sciatic nerve ligation model assessed as reversal of tactile allodynia at 100 mg/kg, ip after 30 mins (reference value: 7.7 +/- 0.7%); type: functional; conditions: route intraperitoneal
Rattus norvegicus [16] = assay: Antinociceptive activity in Wistar rat chronic constriction injury model assessed as reversal of tactile allodynia at 100 mg/kg, ip after 120 mins (reference value: 4.1 +/- 2.1%); type: functional; conditions: route intraperitoneal
Rattus norvegicus [17] = assay: Antinociceptive activity in Wistar rat chronic constriction injury model assessed as reversal of tactile allodynia at 100 mg/kg, ip after 60 mins (reference value: 1.3 +/- 0.3%); type: functional; conditions: route intraperitoneal
Rattus norvegicus [18] = assay: Antinociceptive activity in Wistar rat chronic constriction injury model assessed as reversal of tactile allodynia at 100 mg/kg, ip after 30 mins (reference value: 3.4 +/- 0.8%); type: functional; conditions: route intraperitoneal
Rattus norvegicus [19] = assay: Antinociceptive activity in Wistar rat partial sciatic nerve ligation model assessed as reversal of spontaneous pain response at 100 mg/kg, ip after 120 mins (reference value: 1.2 +/- 0.1%); type: functional; conditions: route intraperitoneal
Rattus norvegicus [20] = assay: Antinociceptive activity in Wistar rat partial sciatic nerve ligation model assessed as reversal of spontaneous pain response at 100 mg/kg, ip after 60 mins (reference value: 2.9 +/- 0.3%); type: functional; conditions: route intraperitoneal
Rattus norvegicus [21] = assay: Antinociceptive activity in Wistar rat partial sciatic nerve ligation model assessed as reversal of spontaneous pain response at 100 mg/kg, ip after 30 mins (reference value: 3.2 +/- 0.3%); type: functional; conditions: route intraperitoneal
Rattus norvegicus [22] = assay: Antinociceptive activity in Wistar rat chronic constriction injury model assessed as reversal of spontaneous pain response at 100 mg/kg, ip after 120 mins (reference value: 4.5 +/- 0.2%); type: functional; conditions: route intraperitoneal
Rattus norvegicus [23] = assay: Antinociceptive activity in Wistar rat chronic constriction injury model assessed as reversal of spontaneous pain response at 100 mg/kg, ip after 60 mins (reference value: 4.6 +/- 0.6%); type: functional; conditions: route intraperitoneal
Rattus norvegicus [24] = assay: Antinociceptive activity in Wistar rat chronic constriction injury model assessed as reversal of spontaneous pain response at 100 mg/kg, ip after 30 mins (reference value: 8.9 +/- 4.6%); type: functional; conditions: route intraperitoneal
Mus musculus [25] = assay: Antinociceptive activity in Swiss albino mouse assessed as inhibition of formalin-induced flinching at 100 mg/kg administered 30 mins prior to test measured for 10 to 30 mins relative to control; type: functional
Mus musculus [26] = assay: Antinociceptive activity in Swiss albino mouse assessed as inhibition of formalin-induced flinching at 100 mg/kg administered 30 mins prior to test measured up to 5 mins relative to control; type: functional
Mus musculus [27] = assay: Antinociceptive activity in Swiss albino mouse assessed as inhibition of acetic acid-induced writhing at 100 mg/kg administered 30 mins prior to acetic acid-challenge measured for 30 mins relative to control; type: functional
Method in brief: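 Swiss albino mice (20–25 g, either sex); writhing induced by i.p. 0.1 mL of 2.0% v/v acetic acid given half an hour after test compound dosing.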

Mus musculus [28] = species on record: Mus musculus; assay: Neurotoxicity in Swiss albino mouse assessed as minimal motor impairment after 4 hrs by rotarod test; type: toxicity, organism-based; conditions: in vivo
Method in brief: (§1)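 Mice, either sex, 20-25 g, dosed at 30, 100 and 300 mg/kg. Minimal motor impairment was scored on the rotarod at 0.5 and 4.0 h. Value reported is the minimum dose showing the effect in half or more of three mice per group.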

Mus musculus [29] = species on record: Mus musculus; assay: Neurotoxicity in Swiss albino mouse assessed as minimal motor impairment after 0.5 hrs by rotarod test; type: toxicity, organism-based; conditions: in vivo; method in brief: as §1
Mus musculus [30] = assay: Antinociceptive activity in Swiss albino mouse assessed as inhibition of formalin-induced flinching at 5 mg/kg administered 30 mins prior to test measured for 10 to 30 mins relative to control; type: functional
Mus musculus [31] = assay: Antinociceptive activity in Swiss albino mouse assessed as inhibition of formalin-induced flinching at 5 mg/kg administered 30 mins prior to test measured up to 5 mins relative to control; type: functional
Mus musculus [32] = assay: Antinociceptive activity in Swiss albino mouse assessed as inhibition of acetic acid-induced writhing at 5 mg/kg administered 30 mins prior to acetic acid-challenge measured for 30 mins relative to control; type: functional
Mus musculus [33] = assay: Neurotoxicity in Swiss albino mouse assessed as minimal motor impairment at 300 mg/kg after 4 hrs by rotarod test; type: toxicity, organism-based; set-up: dose 300 mg/kg; conditions: in vivo
Method in brief: (§2)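 Swiss albino mice of either sex, 20-25 g, dosed at 30, 100 and 300 mg/kg, three per group. Minimal motor impairment scored by rotarod at 0.5 and 4.0 h after dosing. Reported value is the lowest dose giving impairment in half or more of the mice.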

Mus musculus [34] = assay: Neurotoxicity in Swiss albino mouse assessed as minimal motor impairment at 300 mg/kg after 0.5 hrs by rotarod test; type: toxicity, organism-based; set-up: dose 300 mg/kg; conditions: in vivo; method in brief: as §2

Row | SMILES | Activity (Rattus norvegicus [1]) [%] | Activity (Rattus norvegicus [2]) [%] | Activity (Rattus norvegicus [3]) [%] | Activity (Rattus norvegicus [4]) [%] | Activity (Rattus norvegicus [5]) [%] | Activity (Rattus norvegicus [6]) [%] | Activity (Rattus norvegicus [7]) [%] | Activity (Rattus norvegicus [8]) [%] | Activity (Rattus norvegicus [9]) [%] | Activity (Rattus norvegicus [10]) [%] | Activity (Rattus norvegicus [11]) [%] | Activity (Rattus norvegicus [12]) [%] | Activity (Rattus norvegicus [13]) [%] | Activity (Rattus norvegicus [14]) [%] | Activity (Rattus norvegicus [15]) [%] | Activity (Rattus norvegicus [16]) [%] | Activity (Rattus norvegicus [17]) [%] | Activity (Rattus norvegicus [18]) [%] | Activity (Rattus norvegicus [19]) [%] | Activity (Rattus norvegicus [20]) [%] | other results
1 | CCN1CCc2c(c(C)nn2C(=O)Nc2ccc(C)cc2C)C1 | 18.7 | 50.5 | 63.3 | 65 | 57.5 | 70.8 | 38.7 | 14.3 | 60.4 | 41.8 | 37.3 | 54.4 | 30.2 | 41.9 | 53.3 | 66.1 | 56.6 | 17.2 | 5.9 | 34.4 | Activity (Rattus norvegicus [21]): 40.7%; Activity (Rattus norvegicus [22]): 64.4%; Activity (Rattus norvegicus [23]): 67.5%; Activity (Rattus norvegicus [24]): 72.9%; inhibition in vivo at 100 mg/kg (Mus musculus [25]): 16.3%; inhibition in vivo at 100 mg/kg (Mus musculus [26]): 7%; inhibition in vivo at 100 mg/kg (Mus musculus [27]): 56.1%; MLD (Mus musculus [28]): 300 mg/kg; MLD (Mus musculus [29]): 300 mg/kg
2 | CCN1CCc2c(c(C)nn2C(=O)Nc2cc(C)ccc2C)C1 | 14.6 | 20.8 | 39.6 | 16.8 | 20.7 | 3.8 | 12 | 14.8 | 17.1 | 14.1 | 18.7 | 18.4 | 3.5 | 16 | 27.6 | 2.2 | 9.9 | 17.3 | 4.8 | 11.1 | Activity (Rattus norvegicus [21]): 7.5%; Activity (Rattus norvegicus [22]): 27.7%; Activity (Rattus norvegicus [23]): 33.3%; Activity (Rattus norvegicus [24]): 23.6%; inhibition in vivo at 100 mg/kg (Mus musculus [25]): 55.8%; inhibition in vivo at 100 mg/kg (Mus musculus [26]): 2.6%; inhibition in vivo at 100 mg/kg (Mus musculus [27]): 62.2%; MLD (Mus musculus [28]): 300 mg/kg; MLD (Mus musculus [29]): 300 mg/kg
3 | CCN1CCc2c(c(C(C)(C)C)nn2C(=O)Nc2ccc(F)cc2F)C1 | 43.9 | 60.2 | 60 | 11.2 | 72.9 | 70.8 | 40 | 64.4 | 64.3 | 40 | 64.4 | 64.3 | 38.3 | 51.7 | 66.7 | 51.7 | 58.3 | 61.2 | 56.9 | 65 | Activity (Rattus norvegicus [21]): 89.3%; Activity (Rattus norvegicus [22]): 91.6%; Activity (Rattus norvegicus [23]): 85.9%; Activity (Rattus norvegicus [24]): 81.6%; inhibition in vivo at 100 mg/kg (Mus musculus [25]): 73.4%; inhibition in vivo at 100 mg/kg (Mus musculus [26]): 4.4%; inhibition in vivo at 100 mg/kg (Mus musculus [27]): 71.9%; MLD (Mus musculus [28]): 100 mg/kg; MLD (Mus musculus [29]): 100 mg/kg
4 | COc1ccc2c(c1)c(CC(=O)O)c(C)n2C(=O)c1ccc(Cl)cc1 [INDOMETHACIN] |  |  |  |  |  |  |  |  |  |  |  |  |  |  |  |  |  |  |  |  | inhibition in vivo at 5 mg/kg (Mus musculus [30]): 72.1%; inhibition in vivo at 5 mg/kg (Mus musculus [31]): 4.7%; inhibition in vivo at 5 mg/kg (Mus musculus [32]): 96.1%; Activity (Mus musculus [33]): Non-toxic; Activity (Mus musculus [34]): Non-toxic
5 | CCN1CCc2c(c(C)nn2C(=O)Nc2ccc(F)cc2F)C1 | 63.3 | 58.9 | 62.1 | 63.3 | 58.9 | 62.1 | 40 | 35.4 | 58.7 | 40.6 | 53.1 | 72.7 | 39.2 | 41.7 | 58.3 | 67 | 69.6 | 39.3 | 14.7 | 28.2 | Activity (Rattus norvegicus [21]): 59.2%; Activity (Rattus norvegicus [22]): 72.8%; Activity (Rattus norvegicus [23]): 63.6%; Activity (Rattus norvegicus [24]): 69.3%; inhibition in vivo at 100 mg/kg (Mus musculus [25]): 14.3%; inhibition in vivo at 100 mg/kg (Mus musculus [26]): 7.8%; inhibition in vivo at 100 mg/kg (Mus musculus [27]): 76.3%; Activity (Mus musculus [33]): Non-toxic; Activity (Mus musculus [34]): Non-toxic
